Assay results from ChEMBL document CHEMBL4808227, “Induction of apoptosis, cytotoxicity and radiosensitization by novel 3,4-dihydroquinazolinone derivatives” (Bioorg Med Chem Lett, 2021).
Activity calls are given as the source filed them. The calls are words filed in the database; no cut-off is given here.

What was measured:
[1] = system: HepG2; experiment: Cytotoxicity against human HepG2 cells measured after 24 hrs by MTT assay; format: functional, cell-based; conditions: HepG2, 24 h
Procedure, shortened: (§1)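 MTT viability assay on HepG-2 and MCF-7 cells with serial dilutions of compound for 24 hr. Viability is expressed as percent of untreated cells (taken as 100%). IC50 is the concentration inhibiting growth by 50%, mean ± SD of three independent experiments.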

[2] = system: MCF7; experiment: Cytotoxicity against human MCF7 cells measured after 24 hrs by MTT assay; format: functional, cell-based; conditions: MCF7, 24 h; procedure, shortened: as §1
[3] = system: HepG2; experiment: Induction of apoptosis in human HepG2 cells assessed as viable cells by Annexin V-FITC/propidium iodide staining based flow cytometric analysis (reference value: 94.4 %); format: functional
[4] = system: HepG2; experiment: Induction of apoptosis in human HepG2 cells assessed as necrotic cells by Annexin V-FITC/propidium iodide staining based flow cytometric analysis (reference value: 0.007 %); format: functional
[5] = system: HepG2; experiment: Induction of apoptosis in human HepG2 cells assessed as late apoptotic cells by Annexin V-FITC/propidium iodide staining based flow cytometric analysis (reference value: 0.507 %); format: functional
[6] = system: HepG2; experiment: Induction of apoptosis in human HepG2 cells assessed as early apoptotic cells by Annexin V-FITC/propidium iodide staining based flow cytometric analysis (reference value: 5.06 %); format: functional
[7] = molecular target: Epidermal growth factor receptor (Homo sapiens, UniProt P00533); experiment: Inhibition of EGFR (unknown origin)
[8] = Downregulation of Survivin mRNA expression in human HepG2 cells by real time RT-PCR analysis relative to control; format: functional
Procedure, shortened: (§2)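 HepG-2 cells were treated with compound. Survivin, XIAP and p21 mRNA were quantified by real-time RT-PCR, with each triplicate's Ct normalized to GAPDH. Expression is relative to control.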

[9] = Downregulation of XIAP mRNA expression in human HepG2 cells by real time RT-PCR analysis relative to control; format: functional; procedure, shortened: as §2
[10] = Upregulation of p21 mRNA expression in human HepG2 cells by real time RT-PCR analysis relative to control; format: functional; procedure, shortened: as §2
[11] = system: HepG2; experiment: Induction of apoptosis in human HepG2 cells assessed as increase in caspase-3 level by ELISA relative to control; format: functional
Procedure, shortened: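 HepG-2 cells were treated with compound, with DMSO-treated cells as control. Caspase-3 secreted into the culture medium was measured by ELISA, given as mean ± SD, n = 3.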

[12] = system: HepG2; experiment: Cell cycle arrest in human HepG2 cells assessed as accumulation of cells at G2/M phase measured by flow cytometry ( Rvb = 21.7%); format: functional
[13] = system: HepG2; experiment: Cell cycle arrest in human HepG2 cells assessed as accumulation of cells at S phase measured by flow cytometry (reference value: 6.08%); format: functional
[14] = system: HepG2; experiment: Cell cycle arrest in human HepG2 cells assessed as accumulation of cells at G0/G1 phase measured by flow cytometry (reference value: 71.6%); format: functional
[15] = system: HepG2; experiment: Radiosensitizing activity against human HepG2 cells assessed as reduction in cell viability pretreated with compound followed by exposure to 8 Gy gamma irradiation and measured by MTT assay; format: functional, cell-based; conditions: HepG2, light or radiation study
Procedure, shortened: (§3)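 HepG-2 and MCF-7 cells containing compound received a single dose of 8 Gy gamma radiation. Cytotoxicity was then measured, with IC50 as the mean ± SD of three independent experiments.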

[16] = system: MCF7; experiment: Radiosensitizing activity against human MCF7 cells assessed as reduction in cell viability pretreated with compound followed by exposure to 8 Gy gamma irradiation and measured by MTT assay; format: functional, cell-based; conditions: MCF7, light or radiation study; procedure, shortened: as §3
[17] = system: HepG2; experiment: Radiosensitizing activity against human HepG2 cells assessed as downregulation of Survivin mRNA expression pretreated with compound followed by exposure to 8 Gy gamma irradiation by real time RT-PCR analysis; format: functional, cell-based
[18] = system: HepG2; experiment: Radiosensitizing activity against human HepG2 cells assessed as downregulation of XIAP mRNA expression pretreated with compound followed by exposure to 8 Gy gamma irradiation by real time RT-PCR analysis; format: functional, cell-based

Sequence of Epidermal growth factor receptor (P00533 whole entry): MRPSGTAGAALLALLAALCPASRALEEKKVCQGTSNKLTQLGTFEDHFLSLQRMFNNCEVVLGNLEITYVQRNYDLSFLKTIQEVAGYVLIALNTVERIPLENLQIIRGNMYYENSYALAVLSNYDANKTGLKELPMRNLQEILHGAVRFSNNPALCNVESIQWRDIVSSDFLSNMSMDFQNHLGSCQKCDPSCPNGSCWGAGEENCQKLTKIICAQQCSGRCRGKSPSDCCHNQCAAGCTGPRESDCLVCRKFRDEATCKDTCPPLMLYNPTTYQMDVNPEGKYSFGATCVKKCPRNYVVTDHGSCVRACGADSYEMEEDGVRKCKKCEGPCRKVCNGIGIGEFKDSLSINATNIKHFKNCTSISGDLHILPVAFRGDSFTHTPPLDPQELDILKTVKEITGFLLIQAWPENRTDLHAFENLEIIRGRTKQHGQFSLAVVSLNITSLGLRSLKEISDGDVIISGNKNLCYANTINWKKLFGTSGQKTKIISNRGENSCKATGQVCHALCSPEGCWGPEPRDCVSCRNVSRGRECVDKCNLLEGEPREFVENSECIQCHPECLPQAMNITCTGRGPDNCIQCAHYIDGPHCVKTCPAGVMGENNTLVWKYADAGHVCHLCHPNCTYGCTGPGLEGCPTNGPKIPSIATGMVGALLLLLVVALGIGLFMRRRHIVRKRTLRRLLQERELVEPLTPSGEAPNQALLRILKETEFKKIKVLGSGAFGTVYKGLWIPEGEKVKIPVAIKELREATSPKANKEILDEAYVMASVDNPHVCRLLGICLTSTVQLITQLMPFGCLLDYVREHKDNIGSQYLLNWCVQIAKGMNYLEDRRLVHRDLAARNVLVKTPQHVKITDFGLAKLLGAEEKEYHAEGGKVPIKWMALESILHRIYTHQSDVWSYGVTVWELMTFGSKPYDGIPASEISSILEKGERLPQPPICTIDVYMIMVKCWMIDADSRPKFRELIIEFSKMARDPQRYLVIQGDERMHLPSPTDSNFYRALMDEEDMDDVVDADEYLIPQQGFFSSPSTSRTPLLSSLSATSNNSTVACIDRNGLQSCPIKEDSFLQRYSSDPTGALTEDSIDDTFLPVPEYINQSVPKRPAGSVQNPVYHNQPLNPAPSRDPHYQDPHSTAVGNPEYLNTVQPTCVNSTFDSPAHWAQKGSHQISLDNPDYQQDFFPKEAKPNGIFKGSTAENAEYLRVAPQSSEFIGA

CCC(=O)Nc1ccc(S(=O)(=O)Nc2ccc(/C(C)=N/NC(=O)CSc3nc4ccccc4c(=O)n3Cc3ccc4c(c3)OCO4)cc2)cc1
IC50 [1]: 4.21 µM | IC50 [2]: 15.1 µM

O=C(CSc1nc2ccccc2c(=O)n1Cc1ccc2c(c1)OCO2)Nc1ccc(Br)cc1Br
Activity [3]: 86.6% | Activity [4]: 0.02% | Activity [5]: 0.16% | Activity [6]: 15.4% | IC50 [1]: 4.01 µM | IC50 [2]: 14.9 µM | IC50 [7]: 1.03 µM | inhibition (INH) [8]: 50% | inhibition (INH) [9]: 50% | Activity [10]: 400% | Activity [11]: 50% | Activity [12]: 85.8% | Activity [13]: 2.32% | Activity [14]: 0.06% | IC50 [15]: 1.76 µM | IC50 [16]: 4.91 µM | Activity [17]: Active | Activity [18]: Active

O=C(CSc1nc2ccccc2c(=O)n1Cc1ccc2c(c1)OCO2)Nc1cccc(F)c1
IC50 [1]: 8.51 µM | IC50 [2]: 7.6 µM

Cc1ccc(S(=O)(=O)NNC(=O)CSc2nc3ccccc3c(=O)n2Cc2ccc3c(c2)OCO3)cc1
IC50 [1]: 28.2 µM | IC50 [2]: 49.8 µM

O=C(CSc1nc2ccccc2c(=O)n1Cc1ccc2c(c1)OCO2)Nc1ccccc1F
Activity [3]: 84.5% | Activity [4]: 0.02% | Activity [5]: 0.762% | Activity [6]: 12.6% | IC50 [1]: 2.46 µM | IC50 [2]: 5.86 µM | IC50 [7]: 0.207 µM | inhibition (INH) [8]: 50% | inhibition (INH) [9]: 50% | Activity [10]: 400% | Activity [11]: 100% | Activity [12]: 92.9% | Activity [13]: 0.071% | Activity [14]: 0% | IC50 [15]: 1.56 µM | IC50 [16]: 3.06 µM | Activity [17]: Active | Activity [18]: Active

O=C(CSc1nc2ccccc2c(=O)n1Cc1ccc2c(c1)OCO2)NNC(=S)Nc1ccc(S(=O)(=O)Nc2ccccn2)cc1
IC50 [1]: 36.9 µM | IC50 [2]: 3.87 µM

NNC(=O)CSc1nc2ccccc2c(=O)n1Cc1ccc2c(c1)OCO2
IC50 [1]: 8.15 µM | IC50 [2]: 20.7 µM

O=C(CSc1nc2ccccc2c(=O)n1Cc1ccc2c(c1)OCO2)NNC(=S)Nc1ccc(S(=O)(=O)Nc2ccc(Cl)nn2)cc1
IC50 [1]: 9.34 µM | IC50 [2]: 46 µM

O=C(CSc1nc2ccccc2c(=O)n1Cc1ccc2c(c1)OCO2)Nc1ccccc1Cl
IC50 [1]: 17.9 µM | IC50 [2]: 10.3 µM

C#Cc1cccc(Nc2ncnc3cc(OCCOC)c(OCCOC)cc23)c1 [ERLOTINIB]
IC50 [2]: 12.4 µM

O=C(CSc1nc2ccccc2c(=O)n1Cc1ccc2c(c1)OCO2)Nc1ccc(Br)cc1
IC50 [1]: 11.1 µM | IC50 [2]: 20.4 µM

O=C(CSc1nc2ccccc2c(=O)n1Cc1ccc2c(c1)OCO2)Nc1ccc(I)cc1
Activity [3]: 92.5% | Activity [4]: 0.024% | Activity [5]: 0.308% | Activity [6]: 7.12% | IC50 [1]: 13.2 µM | IC50 [2]: 6.84 µM | IC50 [7]: 0.754 µM | inhibition (INH) [8]: 50% | inhibition (INH) [9]: 50% | Activity [10]: 200% | Activity [11]: 50% | Activity [12]: 87.8% | Activity [13]: 2.73% | Activity [14]: 0.042% | IC50 [15]: 4.32 µM | IC50 [16]: 4.69 µM | Activity [17]: Active | Activity [18]: Active

O=C(CSc1nc2ccccc2c(=O)n1Cc1ccc2c(c1)OCO2)Nc1cc(Cl)c(Cl)cc1Cl
IC50 [1]: 12.1 µM | IC50 [2]: 26.1 µM

CC(=O)Nc1ccc(S(=O)(=O)NNC(=O)CSc2nc3ccccc3c(=O)n2Cc2ccc3c(c2)OCO3)cc1
IC50 [1]: 33.9 µM | IC50 [2]: 11.4 µM

O=C(CSc1nc2ccccc2c(=O)n1Cc1ccc2c(c1)OCO2)NNS(=O)(=O)c1ccccc1
IC50 [1]: 22.2 µM | IC50 [2]: 88.9 µM

O=C(CSc1nc2ccccc2c(=O)n1Cc1ccc2c(c1)OCO2)Nc1ccc(F)cc1
IC50 [1]: 7.18 µM | IC50 [2]: 14.5 µM

COc1cccc2c1C(=O)c1c(O)c3c(c(O)c1C2=O)C[C@@](O)(C(=O)CO)C[C@@H]3O[C@H]1C[C@H](N)[C@H](O)[C@H](C)O1 [DOXORUBICIN]
IC50 [1]: 8.9 µM

CCS(=O)(=O)NNC(=O)CSc1nc2ccccc2c(=O)n1Cc1ccc2c(c1)OCO2
Activity [3]: 86.1% | Activity [4]: 0.012% | Activity [5]: 0.4% | Activity [6]: 13.5% | IC50 [1]: 8.76 µM | IC50 [2]: 15.3 µM | IC50 [7]: 0.147 µM | inhibition (INH) [8]: 50% | inhibition (INH) [9]: 50% | Activity [10]: 500% | Activity [11]: 50% | Activity [12]: 94.2% | Activity [13]: 2.45% | Activity [14]: 0.039% | IC50 [15]: 2.25 µM | IC50 [16]: 5.93 µM | Activity [17]: Active | Activity [18]: Active

O=c1c2ccccc2[nH]c(=S)n1Cc1ccc2c(c1)OCO2
IC50 [1]: 27.3 µM | IC50 [2]: 26.6 µM

CCS(=O)(=O)Nc1ccc(/C(C)=N/NC(=O)CSc2nc3ccccc3c(=O)n2Cc2ccc3c(c2)OCO3)cc1
IC50 [1]: 9.08 µM | IC50 [2]: 13.9 µM
